{"data": "Results gathered from unrelated publications", "target": "Calcium/calmodulin-dependent protein kinase type 1D (CAMK1D, Homo sapiens, UniProt Q8IU85)", "note": "Compare with care: the assays were run in different laboratories."}
{"SMILES": "O=C(N1CCS(=O)(=O)CC1)N1C[C@H](c2ccc(OC(F)(F)F)cc2)C[C@H](c2nc(C3CC3)no2)C1", "test": "cell-free assay, competition with immobilised ligand", "setting": "1 µM", "remaining binding [%]": 91}
{"SMILES": "C[C@@H]1CCN(c2nccc(-c3cnn4ncccc34)n2)C1", "test": "binding", "setting": "1 µM", "remaining binding [%]": 86}
{"SMILES": "O=C(NCCCN1CCOCC1)c1ccc(Nc2nccc(-c3cc4ccccc4s3)n2)cc1", "test": "binding, competition with immobilised ligand", "setting": "1 µM", "remaining binding [%]": 48}
{"SMILES": "F[C@@H]1CCN(c2nccc(-c3cnn4ncccc34)n2)C1", "test": "binding", "setting": "1 µM", "remaining binding [%]": 100}
{"SMILES": "CNC(=O)[C@@H]1CC[C@@H](n2c(-c3ccc4cnccc4c3)nc3ccc(C(=O)NCc4cccc(C(N)=O)c4)cc32)C1", "test": "binding, competition with immobilised ligand", "setting": "1 µM", "remaining binding [%]": 100}
{"SMILES": "COc1ccc2c(c1)O[C@@H](c1ccc(OC)c(OC)c1)C[C@H]2NC(=O)C1(c2ccc3c(c2)OC(F)(F)O3)CC1", "test": "cell-free assay, competition with immobilised ligand", "setting": "1 µM", "remaining binding [%]": 94}
{"SMILES": "CCN1CCN(Cc2ccc(C(=O)Nc3ccc(C)c(Oc4ccc5c(c4)CC(=O)N5)c3)cc2C(F)(F)F)CC1", "test": "binding, competition with immobilised ligand", "setting": "1 µM", "remaining binding [%]": 52}
{"SMILES": "N[C@@H]1CCN(c2nccc(-c3cnn4ncccc34)n2)C1", "test": "binding", "setting": "1 µM", "remaining binding [%]": 100}
{"SMILES": "C=CC(=O)N1CCC(C(=O)NCC(=O)N2CCN(c3nc(-c4cnc(N)nc4C(F)F)nc(N4CCOCC4)n3)CC2)CC1", "test": "binding, competition with immobilised ligand", "setting": "1 µM", "remaining binding [%]": 100}
{"SMILES": "O=C(NS(=O)(=O)c1ccc(NCC2CCOCC2)c([N+](=O)[O-])c1)c1ccc(N2CCN(Cc3ccc(C(F)(F)F)cc3-c3ccc(Cl)cc3)CC2)cc1Oc1cnc2[nH]ccc2c1", "test": "cell-free assay, competition with immobilised ligand", "setting": "1 µM", "remaining binding [%]": 92}
{"SMILES": "O=C(NCCCN1CCOCC1)c1ccc(Nc2ncc(Cl)c(-c3ccc(Cl)s3)n2)cc1", "test": "binding, competition with immobilised ligand", "setting": "1 µM", "remaining binding [%]": 44}
{"SMILES": "c1cncc(-c2cccc(Nc3nccc(NC4CCCCC4)n3)c2)c1", "test": "binding, competition with immobilised ligand", "setting": "10 µM", "remaining binding [%]": 72}
{"SMILES": "CNC(=O)c1ccc(Nc2ncc(C(F)(F)F)c(NCc3nccnc3N(C)S(C)(=O)=O)n2)cc1", "test": "cell-free assay, competition with immobilised ligand", "setting": "0.1 µM", "remaining binding [%]": 100}
{"SMILES": "CC1CCCN1c1nccc(-c2cnn3ncccc23)n1 (stereo not shown)", "test": "binding", "setting": "1 µM", "remaining binding [%]": 100}
{"SMILES": "O=C(Nc1c[nH]nc1C(=O)NC1CCNCC1)c1cc(F)cc(F)c1", "test": "binding, competition with immobilised ligand", "setting": "1 µM", "remaining binding [%]": 100}
{"SMILES": "c1cnn2ncc(-c3ccnc(N4CCC45COC5)n3)c2c1", "test": "binding", "setting": "1 µM", "remaining binding [%]": 89}
{"SMILES": "CCc1ccccc1C(=O)Nc1n[nH]c2c(C)c(F)c(C3C(C#N)=C(C)N(C)C(C)=C3C#N)cc12", "test": "cell-free assay, competition with immobilised ligand", "setting": "1 µM", "remaining binding [%]": 87}
{"SMILES": "Cc1cnc(Nc2ccc(C(=O)N3CCC(N4CCCC4)CC3)cc2)nc1-c1cc2ccccc2s1", "test": "binding, competition with immobilised ligand", "setting": "1 µM", "remaining binding [%]": 8.3}
{"SMILES": "O=S(=O)(NC1CCC(c2cc(F)ccc2F)(S(=O)(=O)c2ccc(Cl)cc2)CC1)C(F)(F)F (stereo not shown)", "test": "cell-free assay, competition with immobilised ligand", "setting": "1 µM", "remaining binding [%]": 79}
{"SMILES": "COc1ncc2cc3ccccc3nc2c1C#N", "test": "cell-free assay, competition with immobilised ligand", "setting": "5 µM", "remaining binding [%]": 98}
{"SMILES": "O=C(N[C@H]1CCCCC/C=C\\C2C[C@@]2(C(=O)O)NC(=O)[C@@H]2C[C@@H](Oc3ccncc3)CN2C1=O)OC1CCCC1 (stereo partly shown)", "test": "cell-free assay, competition with immobilised ligand", "setting": "1 µM", "remaining binding [%]": 94}
{"SMILES": "CN(C)c1nccc(-c2cnn3ncccc23)n1", "test": "binding", "setting": "1 µM", "remaining binding [%]": 100}
